Reference: ChEMBL document CHEMBL1140106, “Blocking estrogen signaling after the hormone: pyrimidine-core inhibitors of estrogen receptor-coactivator binding” (J Med Chem, 2008)

Tests used:
[1] = molecular target: T1, Estrogen receptor beta (Homo sapiens, UniProt Q92731); test: Antagonist activity at ERbeta in human HEC1 cells assessed as inhibition of estrogen-induced transcriptional activity after 24 hrs by reporter gene assay; assay type: functional, cell-based, HEC-1
[2] = molecular target: T2, Estrogen receptor (Homo sapiens, UniProt P03372); test: Antagonist activity at ERalpha in human HEC1 cells assessed as inhibition of estrogen-induced transcriptional activity after 24 hrs by reporter gene assay; assay type: functional, cell-based, HEC-1
T2 sequence (P03372 whole entry): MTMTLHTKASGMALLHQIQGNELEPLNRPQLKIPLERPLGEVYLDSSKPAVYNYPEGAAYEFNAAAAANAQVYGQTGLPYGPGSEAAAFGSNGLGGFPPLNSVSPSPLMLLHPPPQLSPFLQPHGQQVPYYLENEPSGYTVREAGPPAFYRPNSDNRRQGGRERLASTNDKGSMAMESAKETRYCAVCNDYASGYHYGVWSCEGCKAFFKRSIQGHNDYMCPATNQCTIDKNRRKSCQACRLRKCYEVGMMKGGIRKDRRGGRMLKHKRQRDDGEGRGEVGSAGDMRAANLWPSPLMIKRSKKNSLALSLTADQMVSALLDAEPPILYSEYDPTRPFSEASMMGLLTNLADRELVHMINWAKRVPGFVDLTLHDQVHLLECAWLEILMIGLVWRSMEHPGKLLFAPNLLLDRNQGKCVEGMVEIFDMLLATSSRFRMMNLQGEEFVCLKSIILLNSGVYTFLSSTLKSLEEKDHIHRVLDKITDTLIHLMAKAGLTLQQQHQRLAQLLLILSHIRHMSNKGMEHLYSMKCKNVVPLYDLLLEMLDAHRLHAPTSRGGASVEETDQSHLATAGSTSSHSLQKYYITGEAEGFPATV
Summary of the method: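 HEC-1 cells, which lack endogenous ER, were lipofectin-transfected with full-length ERα vector, 2ERE-luciferase reporter and pCMV β-gal as internal control. After 6 h the medium was changed to 5% charcoal-dextran-treated calf serum with ligands.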

[3] = molecular target: T1, Estrogen receptor beta; test: Binding affinity to ERbeta assessed as inhibition of fluorescein-labeled nuclear receptor domain of steroid receptor coactivator 3 by TR-FRET assay
[4] = molecular target: T2, Estrogen receptor; test: Binding affinity to ERalpha assessed as inhibition of steroid receptor coactivator interaction in african green monkey COS7 cells by mammalian 2 hybrid assay; assay type: cell-based, COS-7
[5] = Cytotoxicity against human HEC1 cells assessed as decrease in viable cell count at 20 uM; assay type: cell-based; conditions: hec-1, 20 µM
[6] = molecular target: T2, Estrogen receptor; test: Binding affinity to ERalpha assessed as inhibition of fluorescein-labeled nuclear receptor domain of steroid receptor coactivator 3 by TR-FRET assay
Summary of the method: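 Fluorescein-SRC-3-NRD (50 nM) was then added for 1 h at room temperature in the dark. Buffer: 20 mM Tris pH 7.5, 0.01% NP40, 50 mM NaCl. SRC-1 Box II peptide served as positive control.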

[7] = molecular target: T2, Estrogen receptor; test: Binding affinity to ERalpha assessed as inhibition of steroid receptor coactivator 2 interaction by fluorescence polarization assay

T1 sequence (Q92731 whole entry): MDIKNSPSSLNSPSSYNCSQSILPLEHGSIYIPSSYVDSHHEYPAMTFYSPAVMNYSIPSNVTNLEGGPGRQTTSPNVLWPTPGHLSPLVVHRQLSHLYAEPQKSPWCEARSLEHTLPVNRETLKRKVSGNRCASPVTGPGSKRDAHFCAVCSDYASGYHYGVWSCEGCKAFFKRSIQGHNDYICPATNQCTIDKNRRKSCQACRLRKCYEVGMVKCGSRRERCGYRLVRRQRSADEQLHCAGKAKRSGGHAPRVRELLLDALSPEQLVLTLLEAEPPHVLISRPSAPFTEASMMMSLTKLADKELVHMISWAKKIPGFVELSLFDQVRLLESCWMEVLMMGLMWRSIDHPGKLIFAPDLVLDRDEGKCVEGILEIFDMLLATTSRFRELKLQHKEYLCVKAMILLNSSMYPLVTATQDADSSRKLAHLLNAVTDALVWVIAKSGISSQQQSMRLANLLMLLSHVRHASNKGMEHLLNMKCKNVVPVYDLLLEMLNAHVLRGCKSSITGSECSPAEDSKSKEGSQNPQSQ

| SMILES | IC50 [1] [mM] | IC50 [2] [µM] | Ki [3] [mM] | IC50 [4] [µM] | Activity [5] | Ki [6] [µM] | Ki [7] [µM] |
| --- | --- | --- | --- | --- | --- | --- | --- |
| CC(C)CNc1cc(NCc2ccccc2)nc(NCC(C)C)n1 | > 1 | 9.5 | > 1 | – | – | – | – |
| N=C(N)N/N=C/C1=C(Cl)c2ccccc2CC1 | – | – | – | 5.5 | – | – | – |
| CC(C)CNc1cc(CCc2ccccc2)nc(NCC(C)C)n1 | > 1 | 2.1 | > 1 | – | Active | 5.8 | – |
| c1ccc(CCc2cc(NCc3ccccc3)nc(NCc3ccccc3)n2)cc1 | – | > 1000 | > 1 | – | – | > 1000 | 49 |
